Test results as given in ChEMBL document CHEMBL3813647, “Discovery of an Orally Active and Liver-Targeted Prodrug of 5-Fluoro-2'-Deoxyuridine for the Treatment of Hepatocellular Carcinoma” (J Med Chem, 2016).

Experiments:
[1] = Cytotoxicity against human SMMC7721 cells assessed as reduction in cell viability after 72 hrs by MTT assay; assay type: functional, cell-based; conditions: SMMC-7721, 72 h
Outline: (§1)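 Cells in RPMI-1640 with 10% FBS, seeded at 4 × 10³ per well and attached for 24 h. Compound (DMSO ≤0.5% final) added for 72 h at 37 °C, 5% CO2. Viability read by MTT. IC50 set against 0.5% DMSO-treated cells taken as 100% viable. Mean of two independent experiments, each run in triplicate.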

Liver [2] = test: Drug metabolism in phenobarbital/beta-napthoflavone treated Sprague-Dawley rat liver S9 fraction assessed as prodrug activation at 50 uM preincubated for 5 mins followed by NADPH addition measured up to 60 mins by HPLC-MS/MS analysis; assay type: ADME, subcellular; conditions: s9, 1 h
Outline: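 S9 prepared from livers of Sprague-Dawley rats dosed i.g. with phenobarbital/β-naphthoflavone for 3 days. Incubation: 100 mM KH2PO4 pH 7.4, 5 mg/mL S9, compound at 50 μM, 5 min preincubation at 37 °C, then 2 mM NADPH. Samples at 0–60 min, MeOH extraction, FdUMP (m/z 325→129) measured by HPLC-MS/MS. Triplicate.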

[3] = Half life in rat plasma by HPLC analysis; assay type: ADME, cell-free
Outline: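 Rat plasma, 37 °C. Compound added from a 2.5 mM stock, sampled at 0–24 h, quenched with MeOH. Analyzed by HPLC-UV at 267 nm (C8 column, MeOH:H2O 68:32). Triplicate samples.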

Liver [4] = test: Drug uptake in Sprague-Dawley rat liver S9 fraction treated with (S)-Isopropyl 2-(((R)-(((2R,3S,5R)-5-(5-fluoro-2,4-dioxo 3,4-dihydropyrimidin-1(2H)-yl)-3-hydroxytetrahydrofuran-2-yl)methoxy)((2-methylbenzyl)oxy)phosphoryl)amino)propanoate at 20 ug/mL preincubated for 5 mins followed by NADPH addition measured at 20 mins by HPLC-MS/MS analysis; assay type: ADME, subcellular; conditions: s9, 20 min
Outline: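 Rat liver S9 (10 mg/mL) incubated with compound at 20 μg/mL. Parent, intermediate A and FdUMP followed over time by HPLC-MS/MS. Negative control run without NADPH.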

Plasma [5] = test: Cmax in Sprague-Dawley rat plasma assessed as 5-FU formation at 49.87 mg/kg administered through oral gavage measured up to 24 hrs by HPLC-MS/MS analysis; assay type: ADME, organism-based; design: dose 49.87 mg/kg, route oral; conditions: in vivo
Outline: (§2)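 Male Sprague-Dawley rats (220 ± 20 g), single gavage of 0.096 mmol/kg. FDUR was dosed in H2O; the prodrugs were dosed in 20% hydroxypropyl-β-cyclodextrin. n = 3 per time point, sampled at 0.25–24 h. Plasma (EDTA-K2, cardiac puncture) and freeze-clamped liver were homogenized in 20 mM EDTA-K2/70% MeOH. Analytes measured by HPLC-MS/MS in ESI negative mode.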

Plasma [6] = test: AUC (infinity) in Sprague-Dawley rat plasma assessed as FDUR formation at 49.87 mg/kg administered through oral gavage measured up to 24 hrs by HPLC-MS/MS analysis; assay type: ADME, organism-based; design: dose 49.87 mg/kg, route oral, time infinity; conditions: in vivo; outline: as §2
Plasma [7] = test: Cmax in Sprague-Dawley rat plasma assessed as FDUR formation at 49.87 mg/kg administered through oral gavage measured up to 24 hrs by HPLC-MS/MS analysis; assay type: ADME, organism-based; design: dose 49.87 mg/kg, route oral; conditions: in vivo; outline: as §2
Liver [8] = test: Cmax in Sprague-Dawley rat liver assessed as FdUMP formation at 49.87 mg/kg administered through oral gavage measured up to 24 hrs by HPLC-MS/MS analysis; assay type: ADME, organism-based; design: dose 49.87 mg/kg, route oral; conditions: in vivo; outline: as §2
Liver [9] = test: AUC (infinity) in Sprague-Dawley rat liver assessed as FdUMP formation at 49.87 mg/kg administered through oral gavage measured up to 24 hrs by HPLC-MS/MS analysis; assay type: ADME, organism-based; design: dose 49.87 mg/kg, time infinity, route oral; conditions: in vivo; outline: as §2
[10] = Ratio of FdUMP AUC (infinity) in Sprague-Dawley rat liver to FDUR AUC (infinity) in Sprague-Dawley rat plasma at 49.87 mg/kg administered through oral gavage; assay type: ADME, organism-based; conditions: in vivo
Outline: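 Male Sprague-Dawley rats (220 20 g), single gavage of 0.096 mmol/kg prodrug in 20% hydroxypropyl-β-cyclodextrin. Blood by cardiac puncture under isoflurane and liver at 0.25–24 h, n = 3 per time point. Liver freeze-clamped and homogenized in 20 mM EDTA-K2/70% MeOH. FdUMP (liver) and FDUR (plasma) by HPLC-MS/MS, negative ESI. Index = AUC(inf) liver FdUMP / AUC(inf) plasma FDUR.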

Liver [11] = test: Cmax in Sprague-Dawley rat liver assessed as FDUR formation at 49.87 mg/kg administered through oral gavage measured up to 24 hrs by HPLC-MS/MS analysis; assay type: ADME, organism-based; design: dose 49.87 mg/kg, route oral; conditions: in vivo; outline: as §2
Liver [12] = test: AUC (infinity) in Sprague-Dawley rat liver assessed as FDUR formation at 49.87 mg/kg administered through oral gavage measured up to 24 hrs by HPLC-MS/MS analysis; assay type: ADME, organism-based; design: dose 49.87 mg/kg, route oral, time infinity; conditions: in vivo; outline: as §2
[13] = Half life in human plasma by HPLC-MS/MS analysis; assay type: ADME, cell-free
Outline: (§3)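 Compound at 1 μg/mL final in dog or human plasma, 37 °C. Sampled at 0–24 h and quenched with ice-cold MeOH containing internal standard. Parent measured by LC-MS/MS in ESI negative mode; t1/2 calculated from percent remaining versus 0 h.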

[14] = Half life in dog plasma by HPLC-MS/MS analysis; assay type: ADME, cell-free, Canis lupus familiaris; outline: as §3
[15] = Cytotoxicity against human LO2 cells assessed as reduction in cell viability after 72 hrs by MTT assay; assay type: cell-based; conditions: L02, 72 h; outline: as §1
Mus musculus = test: Toxicity in KM mouse implanted with mouse H22 cells assessed as body weight level at 60 mg/kg administered daily through oral gavage after 8 days (reference value: 22.1 +/- 0.8g); assay type: organism-based; conditions: in vivo, 192 h
H22 = test: Antitumor activity against mouse H22 cells implanted in KM mouse assessed as tumor growth inhibition at 60 mg/kg administered daily through oral gavage after 8 days; assay type: functional; conditions: 192 h
Outline: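 Syngeneic H22 hepatoma: 2 × 10⁶ cells injected s.c. in the axilla (0.9% saline) of female KM mice, n = 10 per group. From day 2, daily oral gavage for 8 days. Test agent given in 35% PEG400; sorafenib suspended in 0.5% CMC-Na. Tumor weight taken on day 8; inhibition rate calculated versus the vehicle group.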

SMILES	IC50 [1] [µM]	Drug metabolism (Liver [2]) [nmol/min/mg]	half-life [3] [h]	further results
O=c1[nH]c(=O)n([C@H]2C[C@H](O)[C@@H](COP(=O)(NCc3ccccc3)OCc3cccc(F)c3)O2)cc1F (stereo not given in full)	241	12.5	> 24	–
O=c1[nH]c(=O)n([C@H]2C[C@H](O)[C@@H](COP(=O)(NCc3ccccc3)OCc3cccc(Br)c3)O2)cc1F (stereo not given in full)	225	32.8	> 24	–
COc1ccccc1COP(=O)(NCc1ccccc1)OC[C@H]1O[C@@H](n2cc(F)c(=O)[nH]c2=O)C[C@@H]1O (stereo not given in full)	6.8	238.9	3.4	–
Cc1ccc(COP(=O)(NCc2ccccc2)OC[C@H]2O[C@@H](n3cc(F)c(=O)[nH]c3=O)C[C@@H]2O)cc1 (stereo not given in full)	31.7	53.5	> 24	–
O=c1[nH]c(=O)n([C@H]2C[C@H](O)[C@@H](COP(=O)(NCc3ccccc3)OCc3ccc(Br)cc3)O2)cc1F (stereo not given in full)	107	39.1	> 24	–
O=c1[nH]c(=O)n([C@H]2C[C@H](O)[C@@H](COP(=O)(NCc3ccccc3)OCc3ccccc3F)O2)cc1F (stereo not given in full)	155	34.7	> 24	–
O=c1[nH]c(=O)n([C@H]2C[C@H](O)[C@@H](COP(=O)(NCc3ccccc3)OCc3ccc(Cl)cc3)O2)cc1F (stereo not given in full)	133	25.6	> 24	–
Cc1cccc(COP(=O)(NCc2ccccc2)OC[C@H]2O[C@@H](n3cc(F)c(=O)[nH]c3=O)C[C@@H]2O)c1 (stereo not given in full)	139	49.4	> 24	–
O=c1[nH]c(=O)n([C@H]2C[C@H](O)[C@@H](COP(=O)(NCc3ccccc3)OCc3cccc(Cl)c3)O2)cc1F (stereo not given in full)	206	22.6	> 24	–
O=c1[nH]c(=O)n([C@H]2C[C@H](O)[C@@H](COP(=O)(NCc3ccccc3)OCc3ccccc3Cl)O2)cc1F (stereo not given in full)	132	29.2	> 24	–
Cc1ccccc1CO[P@](=O)(N[C@@H](C)C(=O)O)OC[C@H]1O[C@@H](n2cc(F)c(=O)[nH]c2=O)C[C@@H]1O	–	–	–	Drug uptake (Liver [4]): metabolite_detected
COc1cccc(COP(=O)(NCc2ccccc2)OC[C@H]2O[C@@H](n3cc(F)c(=O)[nH]c3=O)C[C@@H]2O)c1 (stereo not given in full)	386	118.7	> 24	–
Cc1ccccc1COP(=O)(NCc1ccccc1)OC[C@H]1O[C@@H](n2cc(F)c(=O)[nH]c2=O)C[C@@H]1O (stereo not given in full)	18.6	58.4	> 24	Cmax (Plasma [5]): 14 ng/mL; AUC (Plasma [6]): 41 ng·h/mL; Cmax (Plasma [7]): 40 ng/mL; Cmax (Liver [8]): 55 ng/g; AUC (Liver [9]): < 155 ng·h/g; Ratio AUC [10]: < 3.8; Cmax (Liver [11]): 50 ng/g; AUC (Liver [12]): 838 ng·h/g
O=c1[nH]c(=O)n([C@H]2C[C@H](O)[C@@H](COP(=O)(NCc3ccccc3)OCc3ccccc3[N+](=O)[O-])O2)cc1F (stereo not given in full)	> 500	44.7	> 24	–
O=c1[nH]c(=O)n([C@H]2C[C@H](O)[C@@H](COP(=O)(NCc3ccccc3)OCc3ccc(F)cc3)O2)cc1F (stereo not given in full)	150	26.3	> 24	–
O=c1[nH]c(=O)n([C@H]2C[C@H](O)[C@@H](COP(=O)(NCc3ccccc3)OCc3ccc([N+](=O)[O-])cc3)O2)cc1F (stereo not given in full)	> 1000	40	> 24	–
Cc1ccccc1COP(=O)(N[C@@H](C)C(=O)OC(C)C)OC[C@H]1O[C@@H](n2cc(F)c(=O)[nH]c2=O)C[C@@H]1O (stereo not given in full)	276	–	< 0.083	half-life [13]: > 24 h; half-life [14]: > 24 h; IC50 [15]: 333 µM
O=c1[nH]c(=O)n([C@H]2C[C@H](O)[C@@H](COP(=O)(NCc3ccccc3)OCc3cccc([N+](=O)[O-])c3)O2)cc1F (stereo not given in full)	–	14.9	> 24	–
O=c1[nH]c(=O)n([C@H]2C[C@H](O)[C@@H](COP(=O)(NCc3ccccc3)OCc3ccccc3Br)O2)cc1F (stereo not given in full)	151	49.6	> 24	–
O=c1[nH]c(=O)n([C@H]2C[C@H](O)[C@@H](COP(=O)(NCc3ccccc3)OCc3ccccc3)O2)cc1F (stereo not given in full)	365	17.4	> 24	–
O=c1[nH]c(=O)n([C@H]2C[C@H](O)[C@@H](COP(=O)(O)O)O2)cc1F [5-FLUORODEOXYURIDYLATE]	–	–	–	Drug uptake (Liver [4]): metabolite_detected
CNC(=O)c1cc(Oc2ccc(NC(=O)Nc3ccc(Cl)c(C(F)(F)F)c3)cc2)ccn1 [SORAFENIB]	–	–	–	Activity (Mus musculus): 26.4 g; inhibition in vivo at 60 mg/kg (H22): 50.8%
